Source: EPA's CvTdb concentration-time database

Experiments:
[1] = test system: Rat; assay: concentration in brain after dosing; conditions: 864 h; dosed: Perfluorodecanoic acid; 10 mg/kg; oral; Male; Harlan Sprague Dawley
[2] = test system: Rat; assay: concentration in plasma after dosing; conditions: dosed: Perfluorodecanoic acid, 2 mg/kg, oral, Male, Harlan Sprague Dawley
[3] = test system: Rat; assay: concentration in plasma after dosing; conditions: 0.25 h; dosed: dichloroacetic acid; 10 mg/kg; oral; Male; Harlan Sprague Dawley
[4] = test system: Rat; assay: concentration in plasma after dosing; conditions: dosed: dichloroacetic acid, 100 mg/kg, oral, Male, F344
[5] = test system: Rat; assay: concentration in plasma after dosing; conditions: 20 min; dosed: dichloroacetic acid; 10 mg/kg; iv; Male; F344
[6] = test system: human; assay: concentration in plasma after dosing; negative times count back from the end of exposure; conditions: dosed: trichloroethylene, 100 ppm, inhalation, duration: 4 hr, person
In short: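 A PubMed search, classifier screening and manual review identified published in vivo toxicokinetic studies, which together with two structured collections supplied concentration-versus-time and amount-versus-time points. Points were mostly digitised from plot screenshots with WebPlotDigitizer, otherwise copied from tables. Dose, route, subject details and medium were hand-curated from each paper, and sampling and analytical methods are those of the sources, often unreported.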

[7] = test system: Rat; assay: concentration in plasma after dosing; conditions: 12 h; dosed: Primidone; 80 mg/kg; oral; Female; F344
[8] = test system: Rat; assay: concentration in plasma after dosing; conditions: dosed: Wyeth-14643, 5.0 mg/kg, oral, Male, Sprague-Dawley
[9] = test system: Rat; assay: concentration in brain after dosing; conditions: 12 h; dosed: Fluorotelomer alcohol 8+2; 80 mg/kg; oral; Female; Harlan Sprague Dawley
[10] = test system: Rat; assay: concentration in plasma after dosing; conditions: dosed: Fluorotelomer alcohol 8+2, 40 mg/kg, iv, Male, F344
[11] = test system: Rat; assay: concentration in kidney after dosing; conditions: 6 h; dosed: Fluorotelomer alcohol 8+2; 80 mg/kg; oral; Female; Harlan Sprague Dawley
[12] = test system: Rat; assay: concentration in kidney after dosing; conditions: 1 h; dosed: Fluorotelomer alcohol 8+2; 24 mg/kg; oral; Male; Harlan Sprague Dawley
[13] = test system: Rat; assay: concentration in liver after dosing; conditions: 40 min; dosed: Thiodiglycolic Acid; 20 mg/kg; iv; Male; Harlan Sprague Dawley
[14] = test system: Rat; assay: concentration in liver after dosing; conditions: 10 min; dosed: Thiodiglycolic Acid; 20 mg/kg; iv; Male; F344
[15] = test system: Rat; assay: concentration in heart after dosing; conditions: 8 h; dosed: Thiodiglycolic Acid; 20 mg/kg; iv; Female; Harlan Sprague Dawley
[16] = test system: Rat; assay: concentration in liver after dosing; conditions: 5.333 h; dosed: Thiodiglycolic Acid; 20 mg/kg; iv; Female; Harlan Sprague Dawley
[17] = test system: Rat; assay: concentration in liver after dosing; conditions: 10 min; dosed: Thiodiglycolic Acid; 20 mg/kg; iv; Female; Harlan Sprague Dawley
[18] = test system: Rat; assay: concentration in heart after dosing; conditions: 3 h; dosed: Thiodiglycolic Acid; 20 mg/kg; iv; Female; Harlan Sprague Dawley
[19] = test system: Rat; assay: concentration in heart after dosing; conditions: 1 h; dosed: Thiodiglycolic Acid; 20 mg/kg; iv; Male; Harlan Sprague Dawley
[20] = test system: Rat; assay: concentration in heart after dosing; conditions: 20 min; dosed: Thiodiglycolic Acid; 20 mg/kg; iv; Female; F344
[21] = test system: Rat; assay: concentration in thymus after dosing; conditions: 1 h; dosed: Thiodiglycolic Acid; 20 mg/kg; iv; Male; Harlan Sprague Dawley
[22] = test system: Rat; assay: concentration in plasma after dosing; conditions: 1 h; dosed: Thiodiglycolic Acid; 20 mg/kg; iv; Female; Harlan Sprague Dawley
[23] = test system: Rat; assay: concentration in plasma after dosing; conditions: 4 h; dosed: Thiodiglycolic Acid; 20 mg/kg; iv; Male; Harlan Sprague Dawley
[24] = test system: Rat; assay: concentration in thymus after dosing; conditions: 8 h; dosed: Thiodiglycolic Acid; 20 mg/kg; iv; Female; Harlan Sprague Dawley
[25] = test system: Rat; assay: concentration in liver after dosing; conditions: 20 min; dosed: Bis 2-Chloroethoxy Methane; 20 mg/kg; iv; Male; F344
[26] = test system: Rat; assay: concentration in heart after dosing; conditions: 1 h; dosed: Bis 2-Chloroethoxy Methane; 20 mg/kg; iv; Female; F344
[27] = test system: Rat; assay: concentration in plasma after dosing; conditions: 1 h; dosed: Bis 2-Chloroethoxy Methane; 20 mg/kg; iv; Female; F344
[28] = test system: Rat; assay: concentration in thymus after dosing; conditions: 2 h; dosed: Bis 2-Chloroethoxy Methane; 20 mg/kg; iv; Male; F344
[29] = test system: Rat; assay: concentration in thymus after dosing; conditions: 8 h; dosed: Bis 2-Chloroethoxy Methane; 20 mg/kg; iv; Female; Harlan Sprague-Dawley
[30] = test system: Rat; assay: concentration in thymus after dosing; conditions: 7 h; dosed: Bis 2-Chloroethoxy Methane; 20 mg/kg; iv; Male; F344
[31] = test system: Rat; assay: concentration in plasma after dosing; conditions: 10 min; dosed: Bis 2-Chloroethoxy Methane; 20 mg/kg; iv; Male; F344
[32] = test system: Rat; assay: concentration in plasma after dosing; conditions: 2 h; dosed: Di-n-butyl phthalate; 50 mg/kg; oral; Male; Sprague-Dawley
[33] = test system: Rat; assay: concentration in plasma after dosing; conditions: 1 h; dosed: Di-n-butyl phthalate; 50 mg/kg; oral; Male; Sprague-Dawley
[34] = test system: Rat; assay: concentration in plasma after dosing; conditions: 0.5 h; dosed: Di-n-butyl phthalate; 50 mg/kg; oral; Male; Sprague-Dawley

O=C(O)C(F)(F)C(F)(F)C(F)(F)C(F)(F)C(F)(F)C(F)(F)C(F)(F)C(F)(F)C(F)(F)F [Perfluorodecanoic acid]
Conditions	concentration in brain [ng/g]
[1]	867

[2]
Conditions	concentration in plasma [ng/mL]
1 h	4030
192 h	4670
2520 h	645

O=C(O)C(Cl)Cl [dichloroacetic acid]
Conditions	concentration in plasma [ng/mL]
[3]	720
[5]	2260

concentration in plasma [ng/mL]
Conditions	[4]	[6]
0 h	–	6
0.25 h	–	9
0.5 h	–	13
1 h	–	12
2 h	–	11
4 h	25900	5
8 h	–	5
10 min	8230	–
12 h	–	4
14 h	–	4
18 h	–	5
41 h	–	6
65 h	–	4

[6], during exposure
Conditions	concentration in plasma [ng/mL]
-3.48 h	80
-3 h	8
-2 h	7
-1 h	7

CCC1(c2ccccc2)C(=O)NC(=O)NC1=O [Phenobarbital]
Conditions	concentration in plasma [ng/mL]
[7]	2260

Cc1cccc(Nc2cc(Cl)nc(SCC(=O)O)n2)c1C
[8]
Conditions	concentration in plasma [ng/mL]
0.5 h	1970
10 h	150

OCCC(F)(F)C(F)(F)C(F)(F)C(F)(F)C(F)(F)C(F)(F)C(F)(F)C(F)(F)F [Fluorotelomer alcohol 8+2]
Conditions	concentration in brain [ng/g]	concentration in kidney [ng/g]
[9]	164	–
[11]	–	834
[12]	–	1520

[10]
Conditions	concentration in plasma [ng/mL]
0.5 h	5950
9 h	68

O=C(O)CSCC(=O)O [Thiodiglycolic Acid]
Conditions	concentration in heart [ng/g]	concentration in liver [ng/g]	concentration in plasma [ng/mL]	concentration in thymus [ng/g]
[13]	–	176000	–	–
[14]	–	155000	–	–
[15]	393	–	–	–
[16]	–	4800	–	–
[17]	–	10200	–	–
[18]	558	–	–	–
[19]	1520	–	–	–
[20]	3820	–	–	–
[21]	–	–	–	2310
[22]	–	–	4150	–
[23]	–	–	615	–
[24]	–	–	–	395

ClCCOCOCCCl [Bis 2-Chloroethoxy Methane]
Conditions	concentration in heart [ng/g]	concentration in liver [ng/g]	concentration in plasma [ng/mL]	concentration in thymus [ng/g]
[25]	–	3030	–	–
[26]	1380	–	–	–
[27]	–	–	1240	–
[28]	–	–	–	478
[29]	–	–	–	13.2
[30]	–	–	–	15.2
[31]	–	–	9480	–

CCCCOC(=O)c1ccccc1C(=O)O [Mono-n-butyl phthalate]
Conditions	concentration in plasma [ng/mL]
[32]	809
[33]	3070
[34]	21100
